Screens from PubChem.
Wee1 stabilizer = human Wee1 degradation inhibition, primary screen. P30291. HeLa Luc-Wee1K328M stability, luciferase luminescence; 100% = proteasome inhibitor MG132 effect. reporter increase, % at 5 µM. 220,000 tested, 1.2% active. AID 1321;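 active = activation above the mean of all tested compounds plus 3 SD, set per screening run, cut at about 8.8% in these data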;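 note: cells exposed to compound for 20 h before luminescence read; 0% = DMSO alone and 100% = MG132 at 30 µM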
thrombin 1536 = blocks human thrombin protease activity; P00734; alpha-thrombin, Boc-VPR-AMC fluorogenic substrate cleavage; inhibition, % at 5 µM; 220,000 tested, 0.26% active; AID 1046;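 active = inhibition at or above 40%; inactive = inhibition below 40%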;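 note: 0% = enzyme with no compound and 100% = wells without enzyme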
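System – human alpha-thrombin · Medium – pH 7.5 Tris (50 mM) with NaCl 150 mM, Tween 20 0.05% · Compound – single-point dosing at 5 µM, 0.2% DMSO · Incubation – enzyme reaction carried out at room temperature · Technique – fluorescence of released AMC, ex 355 nm, em 460 nm · Read-out basis – % inhibition of thrombin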
FXIa inh = factor XIa (human) inhibition; P03951; purified FXIa, Boc-Glu-Ala-Arg-AMC fluorogenic substrate; inhibition, % at 5 µM; 220,000 tested, 0.14% active;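 active = inhibition of at least 40%; inactive = inhibition below 40%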;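 note: fluorescence of freed AMC excited at 355 nm; 0% = enzyme without compound and 100% = no enzyme blank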
FXIIa inh 1536 = inhibitors of human coagulation factor XIIa. purified FXIIa, Boc-QGR-AMC fluorogenic substrate, 2 h. AID 800. inhibition, % at 5 µM. 220,000 tested, 0.3% active; in the data active = inhibition above about 40%;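 note: 0% = enzyme with no compound and 100% = blank without enzyme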
Platelet DG rel = platelet dense granule release activity; human platelet-rich plasma, SFLLRN dense granule ATP release, luminescence; 300,000 tested, 0.22% active; inhibition, %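 (compounds screened at 7.5 µM in platelet-rich plasma)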; AID 1663;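 active = mean replicate score, as percent of positive control, at or above 50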
KLK5 inh = blocks human kallikrein 5 protease activity | inhibition, % at 5 µM | recombinant hK5, fluorogenic AMC substrate cleavage | Q9Y337 | 210,000 tested, 0.59% active;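 active = inhibition of 40% or more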;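 note: 0% = enzyme controls without compound and 100% = no-enzyme blanks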
Target sequence (Q9Y337 67-293 limits assumed): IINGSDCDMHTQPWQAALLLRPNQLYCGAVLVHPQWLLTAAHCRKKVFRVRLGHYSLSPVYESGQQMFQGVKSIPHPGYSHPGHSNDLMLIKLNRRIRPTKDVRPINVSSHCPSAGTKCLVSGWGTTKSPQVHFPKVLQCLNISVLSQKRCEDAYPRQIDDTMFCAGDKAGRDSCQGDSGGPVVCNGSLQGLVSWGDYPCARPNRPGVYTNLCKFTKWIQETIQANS
Wee1 degr conf = confirmation of human Wee1 degradation inhibitors. shares compounds with Wee1 stabilizer. HeLa Luc-Wee1K328M degradation, luminescence; vehicle 0%, proteasome-blocked wells 100%. activation, % at 5 µM. 1,100 tested, 4% active. AID 1410; in the data active = activation above about 8.9%
* marks the source's active call; other numbers are inactive results. A selection: hits, their analogues and other compounds. The true share with any hit is near 1.8%.

What do the screens show for `CCNC(=O)CSc1nc2ccccc2c(=O)n1-c1cccc(OC)c1`?
Wee1 stabilizer: 4.5; thrombin 1536: -0.8; FXIa inh: 0.0; FXIIa inh 1536: 6.2; Platelet DG rel: 3.8; KLK5 inh: 15.7

How did CCOC(=O)c1cn[nH]c1NC(=S)Nc1ccc(OC)cc1 do in these assays?
Wee1 stabilizer: 12.5*; thrombin 1536: 0.5; FXIa inh: -4.3; FXIIa inh 1536: 4.7; Platelet DG rel: 3.1; KLK5 inh: -7.0; Wee1 degr conf: -5.6

What do the screens show for `Cc1ccc(OCc2cc(C(=O)N(C)CCc3nc4ccccc4[nH]3)no2)cc1C`?
Platelet DG rel: 1.5

How did C#CCCOC(=O)Nc1ccccc1 do in these assays?
Wee1 stabilizer: -1.7; thrombin 1536: 5.5; FXIa inh: 14.9; FXIIa inh 1536: 12.8; Platelet DG rel: 10.3; KLK5 inh: 7.3

What do the screens show for `Cc1cc(Cl)ccc1NC(=S)Nc1ccccn1`?
Wee1 stabilizer: 15.2*; thrombin 1536: -7.1; FXIa inh: 2.0; FXIIa inh 1536: 6.0; Platelet DG rel: -0.2; KLK5 inh: -4.9; Wee1 degr conf: 11.9*

What do the screens show for `CCOC(=O)c1ccc(NC(=S)Nc2cccc(C)n2)cc1`?
Wee1 stabilizer: -1.8; thrombin 1536: -12.4; FXIa inh: -3.4; FXIIa inh 1536: 5.2; Platelet DG rel: -21.2; KLK5 inh: -14.2

What do the screens show for `CCOC(=O)c1cnc2ccc(OC)cc2c1NCc1ccccc1`?
Wee1 stabilizer: 12.7*; thrombin 1536: -0.4; FXIa inh: 7.6; FXIIa inh 1536: 10.6; Platelet DG rel: 12.2; KLK5 inh: -10.9; Wee1 degr conf: -0.3

What do the screens show for `Cc1ccccc1OCC(=O)N1N=C(c2cccnc2)CC1(O)C(F)(F)F` (stereo not drawn)?
Wee1 stabilizer: 2.6; thrombin 1536: 3.4; FXIa inh: 6.9; FXIIa inh 1536: 9.6; Platelet DG rel: 1.7; KLK5 inh: -9.3

Results for Cc1cccc(C)c1-n1c(SCC(=O)Nc2ccc(C(=O)O)cc2)nnc1-c1cccc(S(=O)(=O)N(C)C)c1 ?
Wee1 stabilizer: 11.7*; thrombin 1536: -7.3; FXIa inh: 0.4; FXIIa inh 1536: 10.6; Platelet DG rel: -5.0; KLK5 inh: 2.5; Wee1 degr conf: -0.8

How did COCCSc1nnc(NC(=O)c2ccc(NC(C)=O)cc2)s1 do in these assays?
Wee1 stabilizer: 13.6*; thrombin 1536: -10.5; FXIa inh: -4.8; FXIIa inh 1536: 3.4; Platelet DG rel: -6.3; KLK5 inh: -2.5; Wee1 degr conf: 1.6

How did CC1CCCN(S(=O)(=O)c2coc(C(N)=O)c2)C1 (stereo not drawn) do in these assays?
Wee1 stabilizer: -1.8; thrombin 1536: -8.3; FXIa inh: 1.5; FXIIa inh 1536: 10.7; Platelet DG rel: 2.1; KLK5 inh: -2.3

What do the screens show for `C[C@H](O)[C@@H](C(=O)N1CCN(C(=O)OC(C)(C)C)CC1)n1cc(CCCCNC(=O)OC(C)(C)C)nn1`?
Wee1 stabilizer: 22.2*; thrombin 1536: -6.1; FXIa inh: -0.9; FXIIa inh 1536: 5.7; Platelet DG rel: 2.5; KLK5 inh: -0.7; Wee1 degr conf: -0.1

Results for CCCCn1c(-c2c(Cl)c(C)nn2C)n[nH]c1=S ?
Wee1 stabilizer: 0.8; thrombin 1536: -4.7; FXIa inh: -6.5; FXIIa inh 1536: 1.6; Platelet DG rel: 3.3; KLK5 inh: -14.3

How did Cc1cc(C)n(CCOc2ccc(Cl)cc2Cl)n1 do in these assays?
Wee1 stabilizer: 11.1*; thrombin 1536: -2.3; FXIa inh: 8.8; FXIIa inh 1536: 12.6; Platelet DG rel: -8.0; KLK5 inh: -16.6; Wee1 degr conf: -1.8

How did O=C1C(C=Nc2ccc(F)cc2)=C(O)c2ccccc21 do in these assays?
Wee1 stabilizer: -1.3; thrombin 1536: -10.3; FXIa inh: -4.2; FXIIa inh 1536: 2.4; Platelet DG rel: 32.9; KLK5 inh: -1.6

How did CC(C)CCNC(=S)Nc1ccc2nc3n(c(=O)c2c1)CCCCC3 do in these assays?
Wee1 stabilizer: 11.2*; thrombin 1536: -2.8; FXIa inh: 1.3; FXIIa inh 1536: 0.9; Platelet DG rel: -6.1; KLK5 inh: -13.5; Wee1 degr conf: 1.1

What do the screens show for `N/C(=N\OC(=O)CSc1ccccc1)c1ccc([N+](=O)[O-])cc1`?
Wee1 stabilizer: 1.8; thrombin 1536: 2.6; FXIa inh: 10.0; FXIIa inh 1536: 16.4; Platelet DG rel: 8.6; KLK5 inh: -13.6

Results for CN(c1ccc(OCC(=O)N2CCN(c3ccc(F)cc3)CC2)cc1)S(=O)(=O)c1cccs1 ?
Wee1 stabilizer: -3.3; thrombin 1536: 1.1; FXIa inh: -6.4; FXIIa inh 1536: 2.5; Platelet DG rel: -2.8; KLK5 inh: -21.7

What do the screens show for `CCCCn1c(N)c(N(CCOC)C(=O)C2CCN(c3ncnc4sc(C)c(C)c34)CC2)c(=O)[nH]c1=O`?
Platelet DG rel: -1.4

What do the screens show for `CCOC(=O)N1C=CC=C[C@@H]2[C@@H](N3C(=O)c4ccccc4C3=O)C(=O)N21`?
Wee1 stabilizer: -1.8; thrombin 1536: 3.8; FXIa inh: 7.3; FXIIa inh 1536: 12.2; Platelet DG rel: -0.6; KLK5 inh: -4.6

Results for Cc1ccccc1-c1nc(CS(=O)(=O)CC(=O)NCCCN2CCN(C)CC2)c(C)o1 ?
Platelet DG rel: -2.6

Results for CN1CCN(c2ncnc3c2cnn3-c2ccc(Cl)cc2)CC1 ?
Wee1 stabilizer: 13.4*; thrombin 1536: -8.4; FXIa inh: -3.2; FXIIa inh 1536: 9.0; Platelet DG rel: 25.8; KLK5 inh: -20.1; Wee1 degr conf: -7.2

How did Cc1cc(CN2CCCC(CO)(Cc3cccc(Cl)c3)C2)n[nH]1 (stereo not drawn) do in these assays?
Wee1 stabilizer: 14.3*; thrombin 1536: -8.2; FXIa inh: -0.2; FXIIa inh 1536: 3.8; Platelet DG rel: -0.3; Wee1 degr conf: 0.0

Results for Cc1ccnc(N2C3CCC2CC(O)(c2ccccc2)C3)n1 (stereo not drawn) ?
Wee1 stabilizer: 12.3*; thrombin 1536: -2.3; FXIa inh: -3.8; FXIIa inh 1536: 2.6; Platelet DG rel: 1.5; KLK5 inh: -7.1; Wee1 degr conf: 0.4

What do the screens show for `NC(=O)COc1ccc(-n2cnnn2)cc1`?
Wee1 stabilizer: -2.6; thrombin 1536: -14.6; FXIa inh: -3.9; FXIIa inh 1536: 1.8; Platelet DG rel: 1.8; KLK5 inh: 4.5

How did O=C(N/N=C/c1cccc([N+](=O)[O-])c1)C1COc2ccccc2O1 (stereo not drawn) do in these assays?
Wee1 stabilizer: 5.2; thrombin 1536: 4.0; FXIa inh: 11.5; FXIIa inh 1536: 8.6; Platelet DG rel: 10.7; KLK5 inh: -14.0

How did C=CCn1c(SCC(=O)Nc2cc(C)ccc2OC)nnc1-c1ccco1 do in these assays?
Wee1 stabilizer: 14.8*; thrombin 1536: 5.0; FXIa inh: 4.8; FXIIa inh 1536: 13.8; Platelet DG rel: -2.2; KLK5 inh: -10.3; Wee1 degr conf: 2.8

How did COc1ccc(-c2nc3cc([N+](=O)[O-])ccc3o2)cc1 do in these assays?
Wee1 stabilizer: 14.2*; thrombin 1536: 14.6; FXIa inh: 9.7; FXIIa inh 1536: 26.6; Platelet DG rel: -1.4; Wee1 degr conf: 1.4

What do the screens show for `CCn1cc(C(=O)OCC(=O)N2C(C)CCCC2C)c(=O)c2ccc(C)nc21` (stereo not drawn)?
Wee1 stabilizer: 11.3*; thrombin 1536: -1.4; FXIa inh: -3.6; FXIIa inh 1536: 4.2; Platelet DG rel: -12.8; KLK5 inh: -1.2; Wee1 degr conf: -0.3
